Measured values reported in ChEMBL document CHEMBL1151174, “Labdanes and isopimaranes from Platycladus orientalis and their effects on erythrocyte membrane and on Plasmodium falciparum growth in the erythrocyte host cells” (J Nat Prod, 2004).
Active and inactive are the calls of the source. The calls are words filed in the database; no cut-off is given here.

Columns and labels:
Erythrocyte [1] = assay: Induction of membrane modification in erythrocytes assessed as formation of echinocyte type 3 shape change at 100 ug/mL after 48 hrs by phase contrast light microscopy; type: functional, cell-based
Procedure, shortened: (§1)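 Nonparasitized erythrocytes incubated with compound under the antiplasmodial culture conditions, without radiotracer. Controls held 0% or 0.5% DMSO and no compound. At 48 h, samples spread on slides, air-dried, methanol-fixed and Giemsa-stained for phase-contrast light microscopy. Dominant cell shapes scored by Bessis nomenclature; degree of lysis also graded.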

Erythrocyte [2] = assay: Induction of membrane modification in erythrocytes assessed as formation of echinocyte type 3 shape change at 50 ug/mL after 48 hrs by phase contrast light microscopy; type: functional, cell-based; procedure, shortened: as §1
Erythrocyte [3] = assay: Induction of membrane modification in erythrocytes assessed as formation of echinocyte type 2 shape change at 25 ug/mL after 48 hrs by phase contrast light microscopy; type: functional, cell-based; procedure, shortened: as §1
Erythrocyte [4] = assay: Induction of membrane modification in erythrocytes assessed as formation of echinocyte type 1 shape change at 12.5 ug/mL after 48 hrs by phase contrast light microscopy; type: functional, cell-based; procedure, shortened: as §1
Plasmodium falciparum = assay: Antiplasmodial activity against Plasmodium falciparum 3D7 by [3H]phenylalanine uptake; type: functional, organism-based; details: 3D7, 48 h
Procedure, shortened: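 Asynchronous cultures of chloroquine-sensitive P. falciparum 3D7 in erythrocytes, initial parasitemia 1.5%. Compounds added from DMSO solutions, final DMSO up to 0.5% in growth medium. Growth indexed by [3H]phenylalanine incorporation. Inhibition curves from eight concentrations, each in triplicate, give IC50 (50% growth inhibition). Chloroquine diphosphate as positive reference.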

Erythrocyte [5] = assay: Induction of membrane modification in erythrocytes assessed as formation of echinocyte type 1 and discocyte shape change at 100 ug/mL after 48 hrs by phase contrast light microscopy; type: functional, cell-based; procedure, shortened: as §1
Erythrocyte [6] = assay: Induction of membrane modification in erythrocytes assessed as formation of echinocyte type 1 and discocyte shape change at 50 ug/mL after 48 hrs by phase contrast light microscopy; type: functional, cell-based; procedure, shortened: as §1
Erythrocyte [7] = assay: Induction of membrane modification in erythrocytes assessed as formation of discocyte shape change at 25 ug/mL after 48 hrs by phase contrast light microscopy; type: functional, cell-based; procedure, shortened: as §1
Erythrocyte [8] = assay: Induction of membrane modification in erythrocytes assessed as formation of discocyte shape change at 12.5 ug/mL after 48 hrs by phase contrast light microscopy; type: functional, cell-based; procedure, shortened: as §1
Erythrocyte [9] = assay: Induction of membrane modification in erythrocytes assessed as formation of echinocyte type 1 shape change at 100 ug/mL after 48 hrs by phase contrast light microscopy; type: functional, cell-based; procedure, shortened: as §1
Erythrocyte [10] = assay: Induction of membrane modification in erythrocytes assessed as formation of discocyte shape change at 50 ug/mL after 48 hrs by phase contrast light microscopy; type: functional, cell-based; procedure, shortened: as §1
Erythrocyte [11] = assay: Induction of membrane modification in erythrocytes assessed as formation of spherostomatocyte type 2 shape change at 100 ug/mL after 48 hrs by phase contrast light microscopy; type: functional, cell-based; procedure, shortened: as §1
Erythrocyte [12] = assay: Induction of membrane modification in erythrocytes assessed as formation of spherostomatocyte type 1 shape change at 50 ug/mL after 48 hrs by phase contrast light microscopy; type: functional, cell-based; procedure, shortened: as §1
Erythrocyte [13] = assay: Induction of membrane modification in erythrocytes assessed as formation of stomatocyte type 2 and 1 shape change at 25 ug/mL after 48 hrs by phase contrast light microscopy; type: functional, cell-based; procedure, shortened: as §1
Erythrocyte [14] = assay: Induction of membrane modification in erythrocytes assessed as formation of stomatocyte type 2 shape change at 100 ug/mL after 48 hrs by phase contrast light microscopy; type: functional, cell-based; procedure, shortened: as §1
Erythrocyte [15] = assay: Induction of membrane modification in erythrocytes assessed as formation of stomatocyte type 1 and discocyte shape change at 50 ug/mL after 48 hrs by phase contrast light microscopy; type: functional, cell-based; procedure, shortened: as §1
Erythrocyte [16] = assay: Induction of membrane modification in erythrocytes assessed as formation of stomatocyte type 3 and 2 shape change at 50 ug/mL after 48 hrs by phase contrast light microscopy; type: functional, cell-based; procedure, shortened: as §1
Erythrocyte [17] = assay: Induction of membrane modification in erythrocytes assessed as formation of stomatocyte type 2 and discocyte shape change at 25 ug/mL after 48 hrs by phase contrast light microscopy; type: functional, cell-based; procedure, shortened: as §1
Erythrocyte [18] = assay: Induction of membrane modification in erythrocytes assessed as formation of spherostomatocyte type 1 shape change at 100 ug/mL after 48 hrs by phase contrast light microscopy; type: functional, cell-based; procedure, shortened: as §1
Erythrocyte [19] = assay: Induction of membrane modification in erythrocytes assessed as formation of spheroechinocyte type 2 shape change at 100 ug/mL after 48 hrs by phase contrast light microscopy; type: functional, cell-based; procedure, shortened: as §1
Erythrocyte [20] = assay: Induction of membrane modification in erythrocytes assessed as formation of spheroechinocyte type 1 and echinocyte type 3 shape change at 100 ug/mL after 48 hrs by phase contrast light microscopy; type: functional, cell-based; details: 50 ug/mL, in the assay text read “50 ug/mL” for “100 ug/mL”; procedure, shortened: as §1
Erythrocyte [21] = assay: Induction of membrane modification in erythrocytes assessed as formation of echinocyte type 3 shape change at 25 ug/mL after 48 hrs by phase contrast light microscopy; type: functional, cell-based; procedure, shortened: as §1

Compound | IC50 (Plasmodium falciparum) [µM] | Activity (Erythrocyte [7]) | Activity (Erythrocyte [8]) | Activity (Erythrocyte [10]) | Activity (Erythrocyte [14]) | further results
C=C[C@@]1(C)CCC2=C(CC[C@H]3C(C)(C)[C@@H](O)CC[C@]23C)C1 | 24.6 |  |  |  |  | Activity (Erythrocyte [1]): Active; Activity (Erythrocyte [2]): Active; Activity (Erythrocyte [3]): Active; Activity (Erythrocyte [4]): Active
C=C1CC[C@@H]2[C@](C)(CCC[C@]2(C)C(=O)O)[C@H]1CCC1=CC(=O)OC1O (stereo not given in full) | 84.1 | Active | Active |  |  | Activity (Erythrocyte [5]): Active; Activity (Erythrocyte [6]): Active
C=C[C@@]1(C)CC[C@H]2[C@@](O)(CC[C@H]3C(C)(C)[C@@H](O)CC[C@@]32C)C1 | 80.9 | Active | Active | Active |  | Activity (Erythrocyte [9]): Active
C=C1CC[C@@H]2[C@](C)(CCC[C@]2(C)C(=O)O)[C@H]1CCC1=CC(O)OC1=O (stereo not given in full) | 145 | Active | Active | Active |  | Activity (Erythrocyte [5]): Active
CC1(C)CCC[C@@]2(C)[C@H]1CC[C@@]1(CO1)[C@@H]2C/C=C(/C=O)CC=O [AFRAMODIAL] | 76.3 |  | Active |  |  | Activity (Erythrocyte [11]): Active; Activity (Erythrocyte [12]): Active; Activity (Erythrocyte [13]): Active
C=C1CC[C@@H]2[C@](C)(CCC[C@]2(C)C(=O)O)[C@H]1CC/C(C)=C/CO [ISOCUPRESSIC ACID] | 104 | Active | Active | Active | Active | 
C=C1CC[C@@H]2[C@](C)(CCC[C@]2(C)C(=O)O)[C@H]1CCc1ccoc1 [LAMBERTIAINC ACID] | 130 | Active | Active |  | Active | Activity (Erythrocyte [15]): Active
C=C1CC[C@@H]2[C@](C)(CCC[C@]2(C)C(=O)OC)[C@H]1CCC1=CCOC1=O [PINUSOLIDE] | 53.4 |  | Active |  |  | Activity (Erythrocyte [16]): Active; Activity (Erythrocyte [17]): Active; Activity (Erythrocyte [18]): Active
C=C1CC[C@@H]2[C@](C)(CCC[C@]2(C)C(=O)O)[C@H]1CCC1=CCOC1=O [PINUSOLIDIC ACID] | 164 | Active | Active |  | Active | Activity (Erythrocyte [6]): Active
C=C[C@]1(C)C=C2CC[C@H]3[C@](C)(CO)[C@@H](O)CC[C@]3(C)[C@H]2CC1 [SANDARACOPIMARADIENEDIOL] | 93.3 |  |  |  |  | Activity (Erythrocyte [19]): Active; Activity (Erythrocyte [20]): Active; Activity (Erythrocyte [21]): Active; Activity (Erythrocyte [4]): Active
